From ChEMBL document CHEMBL2021785, “Compounds of Alpinia katsumadai as potential efflux inhibitors in Mycobacterium smegmatis” (2012)
Converted amounts (≈) assume the structure as drawn. The source made the active and inactive calls. The calls are words filed in the database; no cut-off is given here.

Legend:
[1] = system: Mycolicibacterium smegmatis; experiment: Antibacterial activity against Mycobacterium smegmatis mc2 155 after 72 hrs by MTT assay; assay type: functional; settings: str. MC2 155, 72 h
In short: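 Broth dilution in Mueller-Hinton broth; compounds dissolved in DMSO, two-fold serial dilutions; inoculum adjusted to McFarland 0.5 and diluted to final 5 × 10^5 cfu/mL; cells pre-grown on Columbia blood agar with 5% horse blood, 37 °C, 72 h. Plates incubated 37 °C for 72 h; MIC read after MTT as lowest concentration inhibiting growth.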

[2] = system: Mycolicibacterium smegmatis MC2 155; experiment: Inhibition of Multidrug resistance efflux pump in Mycobacterium smegmatis mc2 155 assessed as modulation of ciprofloxacin-mediated antibacterial activity measuring ratio of ciprofloxacin MIC to ciprofloxacin and compound MIC at 32 mg/L after 72 hrs by MTT assay
In short: (§1)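 Checkerboard-type modulation by broth dilution in MHB with DMSO-dissolved modulators: either modulator held constant (half its MIC) with two-fold serially diluted antibiotic/EtBr, or antibiotic fixed with modulator serially diluted. Final inoculum 5 × 10^5 cfu/mL, 37 °C, 72 h, MTT read-out. Modulation factor quantifies shift in antibiotic/EtBr MIC; FICI assesses combination effect.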

[3] = system: Mycolicibacterium smegmatis MC2 155; experiment: Inhibition of Multidrug resistance efflux pump in Mycobacterium smegmatis mc2 155 assessed as modulation of ethambutol-mediated antibacterial activity measuring ratio of ethambutol MIC to ethambutol and compound MIC at 32 mg/L after 72 hrs by MTT assay; in short: as §1
[4] = system: Mycolicibacterium smegmatis MC2 155; experiment: Inhibition of Multidrug resistance efflux pump in Mycobacterium smegmatis mc2 155 assessed as modulation of EtBr-mediated antibacterial activity measuring fractional inhibitory concentration index at 32 mg/L after 72 hrs by MTT assay; in short: as §1
[5] = system: Mycolicibacterium smegmatis MC2 155; experiment: Inhibition of Multidrug resistance efflux pump in Mycobacterium smegmatis mc2 155 assessed as modulation of EtBr-mediated antibacterial activity measuring ratio of EtBr MIC to EtBr and compound MIC at 32 mg/L after 72 hrs by MTT assay; in short: as §1
[6] = system: Mycolicibacterium smegmatis MC2 155; experiment: Inhibition of Multidrug resistance efflux pump in Mycobacterium smegmatis mc2 155 assessed as modulation of rifampicin-mediated antibacterial activity measuring reduction in MIC at 1/2 of MIC after 72 hrs by MTT assay relative to control; in short: as §1
[7] = system: Mycolicibacterium smegmatis MC2 155; experiment: Inhibition of Multidrug resistance efflux pump in Mycobacterium smegmatis mc2 155 assessed as EtBr accumulation measuring relative fluorescence at half the MIC measured for 60 mins by spectrophotometry relative to control
In short: (§2)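 Overnight 7H9/ADC culture (37 °C, 100 rpm) centrifuged and resuspended in PBS with 0.05% Tween 80 to OD600 0.4. Cells mixed 1:1 with test solutions containing 0.5 mg/L EtBr and 0.4% glucose, compounds from MIC down to 1/16 MIC. Fluorescence (ex 531/em 590 nm) read every 50 s at 37 °C for 60 min; repeated at least three times.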

[8] = system: Mycolicibacterium smegmatis MC2 155; experiment: Inhibition of Multidrug resistance efflux pump in Mycobacterium smegmatis mc2 155 assessed as modulation of rifampicin-mediated antibacterial activity measuring ratio of rifampicin MIC to rifampicin and compound MIC at 32 mg/L after 72 hrs by MTT assay; in short: as §1
[9] = system: Mycolicibacterium smegmatis MC2 155; experiment: Inhibition of Multidrug resistance efflux pump in Mycobacterium smegmatis mc2 155 assessed as modulation of isoniazid-mediated antibacterial activity measuring ratio of isoniazid MIC to isoniazid and compound MIC at 32 mg/L after 72 hrs by MTT assay; in short: as §1
[10] = system: Mycolicibacterium smegmatis MC2 155; experiment: Inhibition of Multidrug resistance efflux pump in Mycobacterium smegmatis mc2 155 assessed as modulation of rifampicin-mediated antibacterial activity measuring fractional inhibitory concentration index at 32 mg/L after 72 hrs by MTT assay; in short: as §1
[11] = system: Mycolicibacterium smegmatis MC2 155; experiment: Inhibition of Multidrug resistance efflux pump in Mycobacterium smegmatis mc2 155 assessed as modulation of EtBr-mediated antibacterial activity measuring reduction in MIC at 1/2 of MIC after 72 hrs by MTT assay relative to control; in short: as §1
[12] = system: Mycolicibacterium smegmatis MC2 155; experiment: Inhibition of Multidrug resistance efflux pump in Mycobacterium smegmatis mc2 155 assessed as inhibition of EtBr efflux measuring normalized fluorescence at half the MIC measured for 60 mins by spectrophotometry relative to control
[13] = system: Mycolicibacterium smegmatis MC2 155; experiment: Inhibition of Multidrug resistance efflux pump in Mycobacterium smegmatis mc2 155 assessed as modulation of rifampicin-mediated antibacterial activity measuring ratio of rifampicin MIC to rifampicin and compound MIC at 2 mg/L after 72 hrs by MTT assay; in short: as §1
[14] = system: Mycolicibacterium smegmatis MC2 155; experiment: Inhibition of Multidrug resistance efflux pump in Mycobacterium smegmatis mc2 155 assessed as modulation of isoniazid-mediated antibacterial activity measuring ratio of isoniazid MIC to isoniazid and compound MIC at 2 mg/L after 72 hrs by MTT assay; in short: as §1
[15] = system: Mycolicibacterium smegmatis MC2 155; experiment: Inhibition of Multidrug resistance efflux pump in Mycobacterium smegmatis mc2 155 assessed as modulation of EtBr-mediated antibacterial activity measuring ratio of EtBr MIC to EtBr and compound MIC at 2 mg/L after 72 hrs by MTT assay; in short: as §1
[16] = system: Mycolicibacterium smegmatis MC2 155; experiment: Inhibition of Multidrug resistance efflux pump in Mycobacterium smegmatis mc2 155 assessed as modulation of EtBr-mediated antibacterial activity measuring ratio of EtBr MIC to EtBr and compound MIC at 64 mg/L after 72 hrs by MTT assay; in short: as §1
[17] = system: Mycolicibacterium smegmatis MC2 155; experiment: Inhibition of Multidrug resistance efflux pump in Mycobacterium smegmatis mc2 155 assessed as modulation of isoniazid-mediated antibacterial activity measuring ratio of isoniazid MIC to isoniazid and compound MIC at 64 mg/L after 72 hrs by MTT assay; in short: as §1
[18] = system: Mycolicibacterium smegmatis MC2 155; experiment: Inhibition of Multidrug resistance efflux pump in Mycobacterium smegmatis mc2 155 assessed as modulation of rifampicin-mediated antibacterial activity measuring fractional inhibitory concentration index at 64 mg/L after 72 hrs by MTT assay; in short: as §1
[19] = system: Mycolicibacterium smegmatis MC2 155; experiment: Inhibition of Multidrug resistance efflux pump in Mycobacterium smegmatis mc2 155 assessed as modulation of rifampicin-mediated antibacterial activity measuring ratio of rifampicin MIC to rifampicin and compound MIC at 64 mg/L after 72 hrs by MTT assay; in short: as §1
[20] = system: Mycolicibacterium smegmatis MC2 155; experiment: Inhibition of Multidrug resistance efflux pump in Mycobacterium smegmatis mc2 155 assessed as modulation of ciprofloxacin-mediated antibacterial activity measuring ratio of ciprofloxacin MIC to ciprofloxacin and compound MIC at 64 mg/L after 72 hrs by MTT assay; in short: as §1
[21] = system: Mycolicibacterium smegmatis MC2 155; experiment: Inhibition of Multidrug resistance efflux pump in Mycobacterium smegmatis mc2 155 assessed as EtBr accumulation measuring relative fluorescence at 1/4 of MIC measured for 60 mins by spectrophotometry relative to control; in short: as §2
[22] = system: Mycolicibacterium smegmatis MC2 155; experiment: Inhibition of Multidrug resistance efflux pump in Mycobacterium smegmatis mc2 155 assessed as EtBr accumulation measuring relative fluorescence at lower MIC measured for 60 mins by spectrophotometry relative to control; in short: as §2
[23] = system: Mycolicibacterium smegmatis MC2 155; experiment: Inhibition of Multidrug resistance efflux pump in Mycobacterium smegmatis mc2 155 assessed as EtBr accumulation measuring relative fluorescence at 1/8 of MIC measured for 60 mins by spectrophotometry relative to control; in short: as §2
[24] = system: Mycolicibacterium smegmatis MC2 155; experiment: Inhibition of Multidrug resistance efflux pump in Mycobacterium smegmatis mc2 155 assessed as inhibition of EtBr efflux measuring relative fluorescence at lower MIC measured for 60 mins by spectrophotometry relative to control
[25] = system: Mycolicibacterium smegmatis MC2 155; experiment: Inhibition of Multidrug resistance efflux pump in Mycobacterium smegmatis mc2 155 assessed as modulation of EtBr-mediated antibacterial activity measuring fractional inhibitory concentration index at 64 mg/L after 72 hrs by MTT assay; in short: as §1
[26] = system: Mycolicibacterium smegmatis MC2 155; experiment: Inhibition of Multidrug resistance efflux pump in Mycobacterium smegmatis mc2 155 assessed as EtBr accumulation measuring relative fluorescence at MIC measured for 60 mins by spectrophotometry relative to control; in short: as §2
[27] = system: Mycolicibacterium smegmatis MC2 155; experiment: Inhibition of Multidrug resistance efflux pump in Mycobacterium smegmatis mc2 155 assessed as modulation of ethambutol-mediated antibacterial activity measuring ratio of ethambutol MIC to ethambutol and compound MIC at 64 mg/L after 72 hrs by MTT assay; in short: as §1
[28] = system: Mycolicibacterium smegmatis MC2 155; experiment: Inhibition of Multidrug resistance efflux pump in Mycobacterium smegmatis mc2 155 assessed as inhibition of EtBr efflux measuring relative fluorescence at 1/8 of MIC measured for 60 mins by spectrophotometry relative to control
[29] = system: Mycolicibacterium smegmatis MC2 155; experiment: Inhibition of Multidrug resistance efflux pump in Mycobacterium smegmatis mc2 155 assessed as modulation of isoniazid-mediated antibacterial activity measuring ratio of isoniazid MIC to isoniazid and compound MIC at 4 mg/L after 72 hrs by MTT assay; in short: as §1
[30] = system: Mycolicibacterium smegmatis MC2 155; experiment: Inhibition of Multidrug resistance efflux pump in Mycobacterium smegmatis mc2 155 assessed as modulation of rifampicin-mediated antibacterial activity measuring ratio of rifampicin MIC to rifampicin and compound MIC at 4 mg/L after 72 hrs by MTT assay; in short: as §1
[31] = system: Mycolicibacterium smegmatis MC2 155; experiment: Inhibition of Multidrug resistance efflux pump in Mycobacterium smegmatis mc2 155 assessed as modulation of EtBr-mediated antibacterial activity measuring ratio of EtBr MIC to EtBr and compound MIC at 4 mg/L after 72 hrs by MTT assay; in short: as §1

N#CC(C#N)=NNc1cccc(Cl)c1 [CARBONYL CYANIDE M-CHLOROPHENYLHYDRAZONE] was tested, and the MIC [1] was 32 µg/mL (≈ 156 µM).

O=C(CCc1ccccc1)C[C@@H](O)/C=C/c1ccccc1 gave a Ratio [2] of 2, a Ratio [3] of 1 and a fractional inhibitory concentration index (FICI) [4] of 0.25. It also gave a Ratio [5] of 8, a fold change (FC) [6] of 4 and an RFU [7] of 15100. The Ratio [8] was 4, the MIC [1] was 64 µg/mL (≈ 228 µM) and the Ratio [9] was 1. It also gave a fractional inhibitory concentration index (FICI) [10] of 0.75, a fold change (FC) [11] of 4 and a normalized EtBr fluorescence relative to control [12] of 0.72.

In the case of CCCCC/C=C\C/C=C\CCCCCCCC(=O)O [LINOLEIC ACID], the Ratio [13] is reported as 2, the Ratio [14] is reported as 1 and the MIC [1] is reported as 4 µg/mL (≈ 14.3 µM). It also gave a Ratio [15] of 2.

CO[C@H]1/C=C/O[C@@]2(C)Oc3c(C)c(O)c4c(O)c(c(/C=N/N5CCN(C)CC5)c(O)c4c3C2=O)NC(=O)/C(C)=C\C=C\[C@H](C)[C@H](O)[C@@H](C)[C@@H](O)[C@@H](C)[C@H](OC(C)=O)[C@@H]1C [RIFAMPIN] gave an MIC [1] of 32 µg/mL (≈ 38.9 µM).

CCCCCCCCCCCCCCCC(=O)O [PALMITIC ACID] showed a Ratio [16] of 1, a Ratio [17] of 0.5 and an MIC [1] of 128 µg/mL (≈ 499 µM).

Compound O=C(O)c1cn(C2CC2)c2cc(N3CCNCC3)c(F)cc2c1=O [CIPROFLOXACIN] has an MIC [1] of 0.125 µg/mL (≈ 0.377 µM).

Compound O=C(/C=C/C=C/c1ccccc1)CCc1ccccc1 has a fractional inhibitory concentration index (FICI) [18] of 0.28, a Ratio [16] of 4 and a Ratio [19] of 4. For the same compound, the Ratio [17] was 1, the Ratio [20] was 1 and the fold change (FC) [6] was 4. The inhibition [21] was “Active”, the RFU [7] was 19400 and the inhibition [22] was “Dose-dependent effect”. For the same compound, the MIC [1] was no less than 128 µg/mL, the inhibition [23] was “Active” and the inhibition [24] was “Dose-dependent effect”. The fractional inhibitory concentration index (FICI) [25] was 0.27, the inhibition [26] was “Active” and the fold change (FC) [11] was 4. For the same compound, the Ratio [27] was 1, the inhibition [28] was “Active” and the normalized EtBr fluorescence relative to control [12] was 0.806.

With CCCCCCCC/C=C\CCCCCCCC(=O)O [OLEIC ACID] the MIC [1] was 8 µg/mL (≈ 28.3 µM), the Ratio [29] was 1 and the Ratio [30] was 4. It also gave a Ratio [31] of 1.
